ChEMBL document CHEMBL1155549, “Sialic acid-mimic peptides as hemagglutinin inhibitors for anti-influenza therapy” (J Med Chem, 2010)
Where a SMILES comes first, the peptide text is derived from it. The star is where a group is joined. Stearoyl = CCCCCCCCCCCCCCCCCC(=O)*

Key:
[1] = target: Hemagglutinin (Influenza A virus (A/Puerto Rico/8/1934(H1N1)), UniProt P03452); assay: Binding affinity to Influenza A virus (A/Puerto Rico/8/34(H1N1)) hemagglutininin by phage ELISA
How it was run: (§1)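 Wells coated with target (HA, WGA or anti-GM3 antibody) were blocked with 1% BSA/TBS. Phage in TBS was added for 2 h, washed with TBST and reblocked with 5% BSA/TBS. Detection used anti-fd antibody then peroxidase anti-rabbit IgG, 1 h each, with o-phenylenediamine read as ΔA at 492 nm, in triplicate. Phage concentration came from A260. Kd was from a linear plot of ΔA against phage concentration.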

[2] = Binding affinity to Influenza A virus (A/Wuhan/359/1995 (H3N2)) hemagglutininin by phage ELISA; how it was run: as §1
[3] = Binding affinity to wheat germ agglutinin by phage ELISA; parameters: species or system Triticum aestivum; how it was run: as §1
H3N2 subtype = assay: Antiviral activity against Influenza A virus (A/Aichi/2/1968(H3N2)) infected in MDCK cells after 48 hrs by plaque assay; type: functional, organism-based
How it was run: (§2)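 N-stearoyl peptides were serially diluted in PBS from a 2 mM stock and mixed with 50-200 pfu virus for 30 min at room temperature. The mixture was put on MDCK monolayers for 30 min at 37 °C under 5% CO2, then washed off. After 2 days, plaques were stained with crystal violet and counted. Inhibition was 100(1 - N/N0), n = 3, plotted against concentration.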

Influenza A virus = assay: Antiviral activity against Influenza A virus (A/Puerto Rico/8/34(H1N1)) infected in MDCK cells after 48 hrs by plaque assay; type: functional, organism-based; conditions: A/Puerto Rico/8/1934(H1N1); how it was run: as §2

Sequence of Hemagglutinin (Influenza A virus (A/Puerto Rico/8/1934(H1N1)), UniProt P03452) (P03452 18-342 limits assumed): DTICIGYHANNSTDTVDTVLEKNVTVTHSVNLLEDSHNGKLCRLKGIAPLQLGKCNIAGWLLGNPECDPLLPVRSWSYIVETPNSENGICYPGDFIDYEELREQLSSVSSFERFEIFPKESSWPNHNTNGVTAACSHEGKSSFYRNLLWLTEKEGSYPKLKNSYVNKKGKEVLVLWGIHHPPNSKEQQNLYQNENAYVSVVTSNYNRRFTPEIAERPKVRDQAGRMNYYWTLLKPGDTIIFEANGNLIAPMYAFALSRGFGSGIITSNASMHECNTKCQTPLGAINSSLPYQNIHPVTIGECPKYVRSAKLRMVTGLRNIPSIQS
Sequence of Hemagglutinin (Influenza A virus (A/Puerto Rico/8/1934(H1N1)), UniProt P03452) (P03452 344-565 limits assumed): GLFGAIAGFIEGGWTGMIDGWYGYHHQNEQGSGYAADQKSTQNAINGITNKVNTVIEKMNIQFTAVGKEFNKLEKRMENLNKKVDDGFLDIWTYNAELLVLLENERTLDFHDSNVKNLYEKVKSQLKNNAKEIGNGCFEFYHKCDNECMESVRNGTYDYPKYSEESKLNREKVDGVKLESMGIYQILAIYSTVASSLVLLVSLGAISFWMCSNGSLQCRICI

Molecule | Kd [1] [µM] | Kd [2] [µM] | Kd [3] [µM] | IC50 (H3N2 subtype) [µM] | IC50 (Influenza A virus) [µM]
H-EPYGFIAFSRAAHSP-OH | 0.03 | 0.02 | 0.03 |  | 
CCCCCCCCCCCCCCCCCC(=O)N[C@@H](C)C(=O)N[C@@H](CCCNC(=N)N)C(=O)N[C@@H](CC(C)C)C(=O)N1CCC[C@H]1C(=O)N[C@@H](CCCNC(=N)N)C(=O)N[C@H](C(=O)N[C@@H](CCSC)C(=O)N[C@H](C(=O)N[C@@H](Cc1cnc[nH]1)C(=O)N[C@@H](CO)C(=O)N[C@@H](CCCCN)C(=O)N1CCC[C@H]1C(=O)N[C@@H](C)C(=O)N[C@@H](CCC(N)=O)C(=O)N1CCC[C@H]1C(=O)O)C(C)C)[C@@H](C)O (Stearoyl-ARLPRTMVHSKPAQP-OH) |  |  |  | 6.8 | 41
CCCCCCCCCCCCCCCCCC(=O)N[C@@H](C)C(=O)N[C@@H](CCCNC(=N)N)C(=O)N[C@@H](CC(C)C)C(=O)N1CCC[C@H]1C(=O)N[C@@H](CCCNC(=N)N)C(=O)N[C@H](C(=O)N[C@@H](CC(C)C)C(=O)N[C@H](C(=O)N[C@@H](Cc1cnc[nH]1)C(=O)N1CCC[C@H]1C(=O)N[C@@H](CCCCN)C(=O)N[C@@H](Cc1cnc[nH]1)C(=O)N[C@@H](C)C(=O)N[C@@H](CCC(N)=O)C(=O)N[C@@H](C)C(N)=O)C(C)C)[C@@H](C)O (Stearoyl-ARLPRTLVHPKHAQA-NH2) |  |  |  | 7.6 | 13.5
CCCCCCCCCCCCCCCCCC(=O)N[C@@H](C)C(=O)N[C@@H](CCCNC(=N)N)C(=O)N[C@@H](CC(C)C)C(=O)N1CCC[C@H]1C(=O)N[C@@H](CCCNC(=N)N)C(N)=O (Stearoyl-ARLPR-NH2) |  |  |  | 1.9 | 1.6
CCCCCCCCCCCCCCCCCC(=O)N[C@@H](C)C(=O)N[C@@H](CCCNC(=N)N)C(=O)N[C@@H](CC(C)C)C(=O)N1CCC[C@H]1C(=O)N[C@@H](CCCNC(=N)N)C(=O)N[C@@H](CO)C(=O)N[C@@H](CCSC)C(=O)N[C@H](C(=O)N[C@@H](Cc1cnc[nH]1)C(=O)N[C@@H](Cc1cnc[nH]1)C(=O)N[C@@H](CCCCN)C(=O)N1CCC[C@H]1C(=O)N[C@@H](C)C(=O)N[C@@H](CCC(N)=O)C(=O)N1CCC[C@H]1C(N)=O)C(C)C (Stearoyl-ARLPRSMVHHKPAQP-NH2) |  |  |  | 8.9 | 22
CCCCCCCCCCCCCCCCCC(=O)N[C@H](C(=O)N[C@@H](CCSC)C(=O)N[C@H](C(=O)N[C@@H](CCCNC(=N)N)C(=O)N1CCC[C@H]1C(=O)N[C@@H](CC(C)C)C(=O)N[C@@H](CCCNC(=N)N)C(=O)N[C@@H](C)C(N)=O)[C@@H](C)O)C(C)C (Stearoyl-VMTRPLRA-NH2) |  |  |  | > 100 | > 100
CCCCCCCCCCCCCCCCCC(=O)N[C@H](C(=O)N[C@@H](CCCNC(=N)N)C(=O)N[C@@H](CC(C)C)C(=O)N1CCC[C@H]1C(=O)N[C@@H](CCCNC(=N)N)C(=O)N[C@H](C(=O)N[C@@H](CCSC)C(=O)N[C@@H](CC(C)C)C(=O)N[C@@H](Cc1cnc[nH]1)C(=O)N[C@@H](Cc1cnc[nH]1)C(=O)N[C@@H](CCCCN)C(=O)N1CCC[C@H]1C(=O)N[C@@H](C)C(=O)N[C@@H](CCC(N)=O)C(=O)N[C@@H](C)C(N)=O)[C@@H](C)O)[C@@H](C)O (Stearoyl-TRLPRTMLHHKPAQA-NH2) |  |  |  | 10 | 5.1
CCCCCCCCCCCCCCCCCC(=O)N[C@H](C(=O)N[C@@H](Cc1cnc[nH]1)C(=O)N1CCC[C@H]1C(=O)N[C@@H](CCCCN)C(=O)N1CCC[C@H]1C(=O)N[C@@H](C)C(=O)N[C@@H](CCC(N)=O)C(=O)N1CCC[C@H]1C(N)=O)C(C)C (Stearoyl-VHPKPAQP-NH2) |  |  |  | 59 | 10
CCCCCCCCCCCCCCCCCC(=O)N[C@@H](CCCNC(=N)N)C(=O)N[C@H](C(=O)N[C@@H](CCSC)C(=O)N[C@H](C(=O)N[C@@H](Cc1cnc[nH]1)C(=O)N1CCC[C@H]1C(=O)N[C@@H](CCCCN)C(N)=O)C(C)C)[C@@H](C)O (Stearoyl-RTMVHPK-NH2) |  |  |  | 11 | > 100
CCCCCCCCCCCCCCCCCC(=O)N[C@@H](C)C(=O)N[C@@H](CCCNC(=N)N)C(=O)N[C@@H](CC(C)C)C(=O)N[C@@H](CO)C(=O)N1CCC[C@H]1C(=O)N[C@H](C(=O)N[C@@H](CCSC)C(=O)N[C@H](C(=O)N[C@@H](Cc1cnc[nH]1)C(=O)N1CCC[C@H]1C(=O)N[C@@H](CC(N)=O)C(=O)NCC(=O)N[C@@H](C)C(=O)N[C@@H](CCC(N)=O)C(=O)N1CCC[C@H]1C(N)=O)C(C)C)[C@@H](C)O (Stearoyl-ARLSPTMVHPNGAQP-NH2) |  |  |  |  | > 1000
H-IDIAFSSLALADISR-OH [IDIAFSSLALADISR] [listing 1 of 2 here] |  | 0.013 | 0.03 |  | 
H-GRVPVFGLSPLFKVE-OH | 0.0078 | 0.016 | 0.019 |  | 
H-IDIAFSSLALADISR-OH [IDIAFSSLALADISR] [listing 2 of 2 here] | 0.019 |  |  |  | 
CSCC[C@H](NC(=O)[C@@H](NC(=O)[C@@H]1CCCN1C(=O)[C@H](CO)NC(=O)[C@H](CC(C)C)NC(=O)[C@H](CCCN=C(N)N)NC(=O)[C@H](C)N)[C@@H](C)O)C(=O)N[C@H](C(=O)N[C@@H](Cc1cnc[nH]1)C(=O)N1CCC[C@H]1C(=O)N[C@@H](CC(N)=O)C(=O)NCC(=O)N[C@@H](C)C(=O)N[C@@H](CCC(N)=O)C(=O)N1CCC[C@H]1C(=O)O)C(C)C | 0.0078 | 0.0086 | 0.016 |  | 
CCCCCCCCCCCCCCCCCC(=O)N[C@@H](C)C(=O)N[C@@H](CCCNC(=N)N)C(=O)N[C@@H](CC(C)C)C(=O)N1CCC[C@H]1C(=O)N[C@@H](CCCNC(=N)N)C(=O)N[C@H](C(=O)N[C@@H](CCSC)C(=O)N[C@H](C(=O)N[C@@H](Cc1cnc[nH]1)C(=O)N1CCC[C@H]1C(=O)N[C@@H](CCCCN)C(=O)N1CCC[C@H]1C(=O)N[C@@H](C)C(=O)N[C@@H](CCC(N)=O)C(=O)N1CCC[C@H]1C(N)=O)C(C)C)[C@@H](C)O (Stearoyl-ARLPRTMVHPKPAQP-NH2) |  |  |  | 11 | 15
CCCCCCCCCCCCCCCCCC(=O)N[C@@H](C)C(=O)N[C@@H](CCCNC(=N)N)C(=O)N[C@@H](CC(C)C)C(=O)N1CCC[C@H]1C(=O)N[C@@H](CCCNC(=N)N)C(=O)N[C@H](C(=O)N[C@@H](CCSC)C(=O)N[C@H](C(=O)N[C@@H](Cc1cnc[nH]1)C(=O)N1CCC[C@H]1C(=O)N[C@@H](CCCCN)C(=O)N[C@H](C(=O)N[C@@H](C)C(=O)N[C@@H](Cc1cnc[nH]1)C(=O)N[C@@H](CCC(N)=O)C(N)=O)[C@@H](C)O)C(C)C)[C@@H](C)O (Stearoyl-ARLPRTMVHPKTAHQ-NH2) |  |  |  | 8 | 13
H-GRPPDSVFRSRGWLS-OH | 0.011 | 0.0089 | 0.02 |  | 
CCCCCCCCCCCCCCCCCC(=O)N[C@@H](C)C(=O)N[C@@H](CCCNC(=N)N)C(=O)N[C@@H](CC(C)C)C(=O)N1CCC[C@H]1C(=O)N[C@@H](CCCNC(=N)N)C(=O)N[C@H](C(=O)N[C@@H](CCSC)C(=O)N[C@H](C(N)=O)C(C)C)[C@@H](C)O (Stearoyl-ARLPRTMV-NH2) |  |  |  | 3 | 4.2
CCCCCCCCCCCCCCCCCC(=O)N[C@@H](C)C(=O)N[C@@H](CCCNC(=N)N)C(=O)N[C@@H](CC(C)C)C(=O)N1CCC[C@H]1C(=O)N[C@@H](CCCNC(=N)N)C(=O)N[C@@H](CC(N)=O)C(=O)N[C@@H](CCSC)C(=O)N[C@H](C(=O)N[C@@H](Cc1cnc[nH]1)C(=O)N[C@@H](Cc1cnc[nH]1)C(=O)N[C@@H](CCCCN)C(=O)N[C@H](C(=O)N[C@@H](C)C(=O)N[C@@H](CCC(N)=O)C(=O)N1CCC[C@H]1C(N)=O)[C@@H](C)O)C(C)C (Stearoyl-ARLPRNMVHHKTAQP-NH2) |  |  |  | 6.2 | 15
